Experiment [1] deals with T1, GABA-A receptor; alpha-1/beta-2/gamma-2 (Rattus norvegicus) (UniProt P18508+P62813+P63138). Briefly: Activity at rat GABA-Aalpha1 receptor plus beta2gamma2L expressed in Xenopus laevis oocyte assessed as ratio of GABA-mediated current in presence to absence of compound at 1 uM. Format: functional.
Experiment [2] deals with T1, GABA-A receptor; alpha-1/beta-2/gamma-2 (Rattus norvegicus). Nature of the experiment: Activity at rat GABA-Aalpha1 receptor plus beta-2-gamma-2L expressed in Xenopus laevis oocyte assessed as ratio of GABA-mediated current in presence to absence of compound at 0.1 uM. The class given is functional.
Experiment [3] is filed under the species Xenopus laevis. Briefly: Loss of swimming reflex in Xenopus laevis tadpole at 10 uM. Format: functional, organism-based.
Experiment [4] concerns the target T1, GABA-A receptor; alpha-1/beta-2/gamma-2 (Rattus norvegicus). Nature of the experiment: Activity at rat GABA-Aalpha1 receptor plus beta-2-gamma-2L expressed in Xenopus laevis oocyte assessed as ratio of current evoked by compound alone in absence of GABA to current evoked by 2 uM GABA at 10 uM.
The target is the same in experiment [5]. Briefly: Activity at rat GABA-Aalpha1 receptor plus beta-2-gamma-2L expressed in Xenopus laevis oocyte assessed as ratio of GABA-mediated current in presence to absence of compound at 10 uM. Format: functional.
For experiment [6], the species on record is Xenopus laevis. Briefly: Loss of righting reflex in Xenopus laevis tadpole. Format: functional. A digest of the protocol: (§1)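 Xenopus tadpoles were scored for loss of righting response and, separately, loss of swimming response. N = 10 animals were tested at each of five or more concentrations, and error is given as SEM.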
In experiment [7] the target is GABA-A receptor; anion channel. Nature of the experiment: Displacement of [35S]TBPS from GABA-A receptor in rat brain membrane. The class given is cell membranes. A digest of the protocol: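 Rat brain membranes were used to measure noncompetitive displacement of [35S]-TBPS from the picrotoxin site of GABAA receptors. Hill slopes were also derived. Results come from duplicate experiments run in triplicate, with error as SEM.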
Background: Displacement assays read how much labelled ligand stays bound in the presence of the test substance.

Experiment [8] is filed under the species Xenopus laevis. Nature of the experiment: Loss of righting reflex in Xenopus laevis tadpole at 10 uM. Format: functional, organism-based.
Experiment [9] is filed under the species Xenopus laevis. Briefly: Loss of swimming reflex in Xenopus laevis tadpole. The class given is functional. A digest of the protocol: as §1

The source made the active and inactive calls. The rule behind the calls is not given here.

One may read the IC50 as the concentration that inhibits the measured activity by half. Read a high IC50 as lower potency. For `C[C@]12CC[C@@H](O)C[C@H]1CC[C@@H]1[C@@H]2CC[C@]2(C)C(=O)CC[C@@H]12` [ETIOCHOLANOLONE], the Ratio in experiment [1] turned out to be 0.87; in experiment [2] it was 0.89; in experiment [4], 0; in experiment [5], 1.39. Moreover, the outcome in the experiment listed under Xenopus laevis [3] was inactive. Moreover, the ED50 in the experiment filed under Xenopus laevis [6] is >10000 nM. This compound also displayed an IC50 in experiment [7] of 4140 nM.

Consider `C[C@]12C[C@H]3CC[C@@H](CCO)CC3C[C@@H]1CCC2=O` (single isomer, unassigned; 1c) [listing 1 of 2 here], for which the Ratio is 0.9 in experiment [1], 0.93 in experiment [2], -0.01 in [4] and 1.02 in experiment [5]. The outcome in the experiment filed under Xenopus laevis [3] and in the experiment listed under Xenopus laevis [8] was inactive.

On to `CC(=O)[C@H]1CC[C@H]2[C@@H]3CC[C@H]4C[C@H](O)CC[C@]4(C)[C@H]3CC[C@]12C` [BREXANOLONE], for which the Ratio came out at 3.89 in experiment [1], 1.26 in [2], 0.37 in experiment [4] and 9.65 in [5]. The ED50 in the experiment filed under Xenopus laevis [6] stood at 420 nM; in the experiment filed under Xenopus laevis [9], 5500 nM.

Take `C[C@]12C[C@H]3CC[C@@H](CCO)CC3C[C@@H]1CC[C@@H]2C#N` (single isomer, unassigned; 2c) [listing 1 of 2 here]: the Ratio was 1.14 in [1], 1.01 in [2], -0.01 in experiment [4] and 3.23 in experiment [5]. The outcome in the experiment listed under Xenopus laevis [3] was inactive.

Regarding `C[C@]12C[C@H]3CC[C@H](CCO)CC3C[C@@H]1CCC2=O` (single isomer, unassigned; 1a) [listing 1 of 2 here], the Ratio in experiment [1] is 1; in [2], 1; in experiment [4], -0.02; in [5], 2.42. Further, the result in the experiment listed under Xenopus laevis [3] was inactive.

For the compound `CC(=O)[C@H]1CC[C@H]2[C@@H]3CC[C@H](CCO)C[C@H]3CC[C@]12C`, the Ratio in experiment [1] came to 3.79; in experiment [2] it was 1.27; in [4], 0.13; in [5], 9.35. For the same compound, the ED50 in the experiment filed under Xenopus laevis [6] worked out at 1040 nM; in the experiment listed under Xenopus laevis [9], 2840 nM. For the same compound, the IC50 in experiment [7] worked out at 130 nM.

In the case of `C[C@]12CC[C@@H](O)C[C@H]1CC[C@@H]1[C@@H]2CC[C@]2(C)[C@@H](C#N)CC[C@@H]12`, the Ratio in experiment [1] was determined as 10.4; in experiment [2], 2.02; in [4], 0.09; in experiment [5], 20.6. Moreover, the ED50 in the experiment listed under Xenopus laevis [6] is 80 nM; in the experiment filed under Xenopus laevis [9], 360 nM. This compound returned an IC50 in [7] of 72 nM.

With `C[C@]12CC[C@@H](O)C[C@@H]1CC[C@@H]1[C@@H]2CC[C@]2(C)C(=O)CC[C@@H]12` [ANDROSTERONE], the Ratio in experiment [1] was determined as 1.41; in experiment [2] it was 0.97; in experiment [4] it was 0.02; in experiment [5], 5.44. Also, the outcome in the experiment listed under Xenopus laevis [3] was inactive. The ED50 in the experiment filed under Xenopus laevis [6] was found to be 3380 nM. In addition, the IC50 in experiment [7] was 410 nM.

The compound `C[C@]12C[C@H]3CC[C@H](CCO)CC3C[C@@H]1CCC2=O` (single isomer, unassigned; 1d) [listing 1 of 2 here] yielded an ED50 in the experiment listed under Xenopus laevis [6] of 10000 nM. For the same compound, the IC50 in experiment [7] is > 10000 nM.

As for `CC(=O)[C@H]1CC[C@H]2[C@@H]3CC[C@@H]4C[C@H](O)CC[C@]4(C)[C@H]3CC[C@]12C` [ELTANOLONE], the Ratio in experiment [1] was determined as 2.82; in experiment [2], 1.2; in experiment [4] it was 0.06; in experiment [5] it was 9.77. Further, the ED50 in the experiment filed under Xenopus laevis [6] worked out at 60 nM; in the experiment listed under Xenopus laevis [9] it was 300 nM.

The compound `C[C@]12C[C@H]3CC[C@H](CCO)CC3C[C@@H]1CCC2=O` (single isomer, unassigned; 1a) [listing 2 of 2 here] gave an ED50 in the experiment filed under Xenopus laevis [6] of 4010 nM. The IC50 in [7] is 5010 nM.

In turn, `C[C@]12C[C@H]3CC[C@@H](CCO)CC3C[C@@H]1CCC2=O` (single isomer, unassigned; 1b) returned an IC50 in [7] of 3920 nM.

With `C[C@]12C[C@H]3CC[C@H](CCO)CC3C[C@@H]1CC[C@@H]2C#N` (single isomer, unassigned; 2a) [listing 1 of 2 here], the Ratio in experiment [1] was 1.29; in [2], 1.02; in experiment [4], 0; in experiment [5], 3.9.

Regarding `C[C@]12C[C@H]3CC[C@H](CCO)CC3C[C@@H]1CC[C@@H]2C#N` (single isomer, unassigned; 2a) [listing 2 of 2 here], the ED50 in the experiment filed under Xenopus laevis [6] turned out to be 4780 nM; in the experiment listed under Xenopus laevis [9], 17300 nM. Besides, in experiment [7], the IC50 worked out at 1220 nM.

For `CC(=O)[C@H]1CC[C@H]2CC3C[C@@H](CCO)CC[C@@H]3C[C@@]21C` (single isomer, unassigned), the ED50 in the experiment listed under Xenopus laevis [6] turned out to be 6630 nM; in the experiment filed under Xenopus laevis [9] it was 17300 nM. In experiment [7], this compound showed an IC50 of 2050 nM.

For the compound `CC(=O)[C@H]1CC[C@H]2CC3C[C@H](CCO)CC[C@@H]3C[C@@]21C` (single isomer, unassigned), the outcome in the experiment filed under Xenopus laevis [3] was inactive. The ED50 in the experiment filed under Xenopus laevis [6] is >10000 nM.

As for `CC(=O)[C@H]1CC[C@H]2[C@@H]3CC[C@@H](CCO)C[C@H]3CC[C@]12C`, the Ratio in experiment [1] came to 0.96; in experiment [2], 0.91; in experiment [4], 0.14; in experiment [5], 3.63. Moreover, the figures for the ED50 in the experiment listed under Xenopus laevis [6] and in the experiment filed under Xenopus laevis [9] were 1090 nM and 3150 nM, respectively. Moreover, the IC50 in experiment [7] amounted to 1170 nM.

As to `C[C@]12C[C@H]3CC[C@H](CCO)CC3C[C@@H]1CC[C@@H]2C#N` (single isomer, unassigned; 2d) [listing 1 of 2 here], the Ratio in experiment [1] was 1.03; in [2], 0.98; in experiment [4] it was 0.01; in experiment [5], 2.17.

In the experiment listed under Xenopus laevis [6], `C[C@]12C[C@H]3CC[C@@H](CCO)CC3C[C@@H]1CC[C@@H]2C#N` (single isomer, unassigned; 2c) [listing 2 of 2 here] displayed an ED50 of 3000 nM. In experiment [7], the IC50 amounted to 1980 nM.

For `C[C@]12C[C@H]3CC[C@H](CCO)CC3C[C@@H]1CC[C@@H]2C#N` (single isomer, unassigned; 2d) [listing 2 of 2 here], the ED50 in the experiment listed under Xenopus laevis [6] stood at 5120 nM; in the experiment filed under Xenopus laevis [9], 17300 nM. In [7], this compound had an IC50 of 1900 nM.

Take `C[C@]12C[C@H]3CC[C@@H](CCO)CC3C[C@@H]1CCC2=O` (single isomer, unassigned; 1c) [listing 2 of 2 here]: the IC50 in experiment [7] is > 30000 nM.

With `C[C@]12C[C@H]3CC[C@@H](CCO)CC3C[C@@H]1CC[C@@H]2C#N` (single isomer, unassigned; 2b) [listing 1 of 2 here], the ED50 was 2880 nM in the experiment filed under Xenopus laevis [6] and 5480 nM in the experiment listed under Xenopus laevis [9]. In [7], this compound yielded an IC50 of 520 nM.

Consider `C[C@]12CC[C@@H](O)C[C@@H]1CC[C@@H]1[C@@H]2CC[C@]2(C)[C@@H](C#N)CC[C@@H]12`, for which the Ratio was determined as 5.65 in experiment [1], 1.44 in experiment [2], 0.66 in [4] and 8.28 in experiment [5]. Moreover, the ED50 was found to be 70 nM in the experiment listed under Xenopus laevis [6] and 710 nM in the experiment listed under Xenopus laevis [9]. In addition, the IC50 in experiment [7] was determined as 50 nM.

As to `C[C@]12CC[C@@H]3C[C@H](CCO)CC[C@H]3[C@@H]1CC[C@@H]2C#N`, the Ratio in experiment [1] amounted to 2.33; in experiment [2] it was 1.29; in experiment [4], 0.54; in experiment [5], 12.2. Also, the ED50 in the experiment listed under Xenopus laevis [6] was 790 nM; in the experiment listed under Xenopus laevis [9], 5500 nM. The same compound gave an IC50 in [7] of 580 nM.

On to `C[C@]12CC[C@@H]3C[C@@H](CCO)CC[C@H]3[C@@H]1CCC2=O`, for which the Ratio in experiment [1] was 1.22; in [2] it was 0.95; in experiment [4] it was -0.16; in experiment [5], 2.11. Also, the result in the experiment filed under Xenopus laevis [3] was inactive. Also, in the experiment listed under Xenopus laevis [6], the ED50 turned out to be 8100 nM. Further, the IC50 in experiment [7] came to 5420 nM.

Regarding `C[C@]12CC[C@@H]3C[C@@H](CCO)CC[C@H]3[C@@H]1CC[C@@H]2C#N`, the Ratio was determined as 3.65 in experiment [1], 1.45 in experiment [2], 0.01 in [4] and 7.42 in [5]. For the same compound, the values for the ED50 in the experiment filed under Xenopus laevis [6] and in the experiment listed under Xenopus laevis [9] were 140 nM and 1730 nM, respectively. Also, the IC50 in [7] stood at 130 nM.

`C[C@]12CC[C@@H]3C[C@H](CCO)CC[C@H]3[C@@H]1CCC2=O`: the Ratio in experiment [1] was determined as 1.03; in experiment [2] it was 0.99; in [4] it was 0.03; in experiment [5], 1.05. Besides, in the experiment listed under Xenopus laevis [3], the outcome was inactive. For the same compound, in the experiment filed under Xenopus laevis [6], the ED50 is 16400 nM. Also, the IC50 in experiment [7] stood at 4170 nM.

Regarding `C[C@]12C[C@H]3CC[C@@H](CCO)CC3C[C@@H]1CC[C@@H]2C#N` (single isomer, unassigned; 2b) [listing 2 of 2 here], the Ratio amounted to 2.11 in [1], 1.02 in experiment [2], 0.01 in experiment [4] and 7.21 in [5].

In the case of `C[C@]12C[C@H]3CC[C@H](CCO)CC3C[C@@H]1CCC2=O` (single isomer, unassigned; 1d) [listing 2 of 2 here], the Ratio in experiment [1] was 1.04; in experiment [2] it was 1.02; in experiment [4], -0.05; in [5] it was 1.21. Also, the result in the experiment listed under Xenopus laevis [3] was inactive.

These data come from ChEMBL document CHEMBL1137418, “Neurosteroid analogues. 11. Alternative ring system scaffolds: gamma-aminobutyric acid receptor modulation and anesthetic actions of benz[f]indenes” (J Med Chem, 2006).
